Assay results published in ChEMBL document CHEMBL3259629, “Discovery and optimization of piperidyl-1,2,3-triazole ureas as potent, selective, and in vivo-active inhibitors of α/β-hydrolase domain containing 6 (ABHD6)” (J Med Chem, 2013).
Active and inactive are the calls of the source. The calls are words filed in the database; no cut-off is given here.

Experiments:
[1] = target: T1, Monoacylglycerol lipase ABHD6 (Mus musculus) (UniProt Q8R2Y0); test: Inhibition of ABHD6 in FP-rhodamine-labelled mouse brain membrane at 1 nM preincubated for 30 mins followed by FP-rhodamine labelling measured after 30 mins by gel-based competitive ABPP assay; format: tissue-based
T1 sequence (whole entry): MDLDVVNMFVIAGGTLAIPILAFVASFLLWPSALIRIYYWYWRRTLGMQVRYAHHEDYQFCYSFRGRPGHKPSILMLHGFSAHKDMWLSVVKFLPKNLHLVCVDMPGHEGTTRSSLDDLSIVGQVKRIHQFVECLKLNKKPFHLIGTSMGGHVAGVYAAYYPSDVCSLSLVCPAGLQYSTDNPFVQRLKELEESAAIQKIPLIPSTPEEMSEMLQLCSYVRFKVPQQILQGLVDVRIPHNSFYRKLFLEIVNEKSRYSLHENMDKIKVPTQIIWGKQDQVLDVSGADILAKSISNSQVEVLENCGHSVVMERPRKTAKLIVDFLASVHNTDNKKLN
Outline: (§1)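 Mouse brain membrane proteome (1 mg/mL) preincubated with compound for 30 min at 37 °C, then labelled with FP-rhodamine or HT-01 (1 μM final) for 30 min at 37 °C. Quenched in SDS loading buffer, run on 10% SDS-PAGE and scanned for in-gel fluorescence. Bands assigned by gel migration.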

[2] = target: T2, Diacylglycerol lipase-beta (Mus musculus) (UniProt Q91WC9); test: Inhibition of FP-rhodamine-labelled recombinant mouse DAGLbeta expressed in HEK293T cells at 1 uM preincubated for 30 mins followed by FP-rhodamine labelling measured after 30 mins by gel-based competitive ABPP assay; format: cell-based; settings: HEK-293T
T2 sequence (whole entry): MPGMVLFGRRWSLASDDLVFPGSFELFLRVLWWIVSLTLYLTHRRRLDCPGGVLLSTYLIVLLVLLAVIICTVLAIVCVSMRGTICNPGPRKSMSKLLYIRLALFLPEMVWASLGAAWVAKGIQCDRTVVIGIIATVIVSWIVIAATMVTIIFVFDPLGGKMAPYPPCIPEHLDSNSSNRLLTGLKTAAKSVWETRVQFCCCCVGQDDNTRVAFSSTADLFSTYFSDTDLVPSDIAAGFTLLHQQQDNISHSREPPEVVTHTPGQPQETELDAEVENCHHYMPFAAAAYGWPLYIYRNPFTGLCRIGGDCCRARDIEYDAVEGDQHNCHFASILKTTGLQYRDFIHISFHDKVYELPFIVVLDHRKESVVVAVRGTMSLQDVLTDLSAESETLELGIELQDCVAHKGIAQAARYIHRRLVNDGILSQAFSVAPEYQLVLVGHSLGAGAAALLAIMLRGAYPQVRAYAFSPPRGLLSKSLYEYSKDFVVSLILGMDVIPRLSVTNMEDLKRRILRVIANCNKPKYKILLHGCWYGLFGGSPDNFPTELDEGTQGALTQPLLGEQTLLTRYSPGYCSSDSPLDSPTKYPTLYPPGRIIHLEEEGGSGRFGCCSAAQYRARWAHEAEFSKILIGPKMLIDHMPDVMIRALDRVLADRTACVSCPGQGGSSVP
Outline: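 Mouse DAGLβ transiently overexpressed in HEK293T. Lysate diluted to 0.3 mg/mL in 50 mM HEPES pH 7.2, 100 mM NaCl, 5 mM CaCl₂, 0.1% Triton X-100, 10% DMSO. Compound preincubated 30 min at 37 °C, then 1 μM probe for 30 min at 37 °C, SDS-PAGE and in-gel fluorescence.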

[3] = target: Acyl-protein thioesterase 1 (Mus musculus) (UniProt P97823); test: Inhibition of FP-rhodamine-labelled recombinant mouse LYPLA1 at 1 uM preincubated for 30 mins followed by FP-rhodamine labelling measured after 30 mins by gel-based competitive ABPP assay
Sequence of Acyl-protein thioesterase 1 (Mus musculus) (P97823 whole entry): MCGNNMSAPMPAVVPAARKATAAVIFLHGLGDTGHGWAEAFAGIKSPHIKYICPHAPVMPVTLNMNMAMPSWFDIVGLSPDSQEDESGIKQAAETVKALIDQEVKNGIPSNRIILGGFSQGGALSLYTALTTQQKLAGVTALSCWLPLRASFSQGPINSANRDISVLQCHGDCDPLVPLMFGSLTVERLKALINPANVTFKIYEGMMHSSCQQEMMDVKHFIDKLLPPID

[4] = target: T3, Acylamino-acid-releasing enzyme (Mus musculus) (UniProt Q8R146); test: Inhibition of FP-rhodamine-labelled recombinant mouse APEH at 10 uM preincubated for 30 mins followed by FP-rhodamine labelling measured after 30 mins by gel-based competitive ABPP assay
T3 sequence (whole entry): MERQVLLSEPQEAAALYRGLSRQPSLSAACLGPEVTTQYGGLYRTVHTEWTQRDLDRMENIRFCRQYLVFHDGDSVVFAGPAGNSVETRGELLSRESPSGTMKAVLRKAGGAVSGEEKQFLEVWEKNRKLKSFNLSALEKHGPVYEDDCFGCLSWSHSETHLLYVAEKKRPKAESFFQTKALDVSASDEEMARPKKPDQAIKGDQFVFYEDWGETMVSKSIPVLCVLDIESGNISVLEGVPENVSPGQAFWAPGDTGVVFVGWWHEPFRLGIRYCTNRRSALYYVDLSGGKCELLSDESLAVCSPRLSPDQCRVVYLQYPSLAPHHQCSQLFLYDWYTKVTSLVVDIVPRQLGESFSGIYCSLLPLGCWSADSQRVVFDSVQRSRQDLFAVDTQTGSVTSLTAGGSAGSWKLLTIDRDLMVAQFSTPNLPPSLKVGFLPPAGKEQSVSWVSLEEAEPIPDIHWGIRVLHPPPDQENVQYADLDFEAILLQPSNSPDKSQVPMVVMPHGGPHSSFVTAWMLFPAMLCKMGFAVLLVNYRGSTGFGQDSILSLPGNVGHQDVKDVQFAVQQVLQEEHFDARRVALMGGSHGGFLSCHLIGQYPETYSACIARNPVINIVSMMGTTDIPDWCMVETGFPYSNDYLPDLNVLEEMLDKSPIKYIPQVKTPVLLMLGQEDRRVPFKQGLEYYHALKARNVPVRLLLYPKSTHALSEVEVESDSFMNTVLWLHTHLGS

[5] = target: T1, Monoacylglycerol lipase ABHD6 (Mus musculus); test: Inhibition of ABHD6 in FP-rhodamine-labelled mouse brain membrane at 10 nM preincubated for 30 mins followed by FP-rhodamine labelling measured after 30 mins by gel-based competitive ABPP assay; format: tissue-based; outline: as §1
[6] = target: Acyl-protein thioesterase 2 (Mus musculus) (UniProt Q9WTL7); test: Inhibition of FP-rhodamine-labelled recombinant mouse LYPLA2 at 1 uM preincubated for 30 mins followed by FP-rhodamine labelling measured after 30 mins by gel-based competitive ABPP assay
Sequence of Acyl-protein thioesterase 2 (Mus musculus) (Q9WTL7 whole entry): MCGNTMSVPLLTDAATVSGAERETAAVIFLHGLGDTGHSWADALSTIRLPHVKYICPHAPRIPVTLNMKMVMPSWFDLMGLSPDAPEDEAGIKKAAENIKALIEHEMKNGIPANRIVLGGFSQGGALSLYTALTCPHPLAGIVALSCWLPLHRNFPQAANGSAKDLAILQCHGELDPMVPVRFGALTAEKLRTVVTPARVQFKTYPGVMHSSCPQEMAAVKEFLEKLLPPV

[7] = target: T3, Acylamino-acid-releasing enzyme (Mus musculus); test: Inhibition of FP-rhodamine-labelled recombinant mouse APEH at 1 uM preincubated for 30 mins followed by FP-rhodamine labelling measured after 30 mins by gel-based competitive ABPP assay
[8] = target: Acyl-protein thioesterase 1 (Mus musculus) (UniProt P97823); test: Inhibition of FP-rhodamine-labelled recombinant mouse LYPLA1 at 10 uM preincubated for 30 mins followed by FP-rhodamine labelling measured after 30 mins by gel-based competitive ABPP assay
[9] = target: T4, Fatty-acid amide hydrolase 1 (Mus musculus) (UniProt O08914); test: Inhibition of mouse brain FAAH at 10 uM after 30 mins by FP-rhodamine ABPP-based SDS-PAGE analysis relative to control
T4 sequence (whole entry): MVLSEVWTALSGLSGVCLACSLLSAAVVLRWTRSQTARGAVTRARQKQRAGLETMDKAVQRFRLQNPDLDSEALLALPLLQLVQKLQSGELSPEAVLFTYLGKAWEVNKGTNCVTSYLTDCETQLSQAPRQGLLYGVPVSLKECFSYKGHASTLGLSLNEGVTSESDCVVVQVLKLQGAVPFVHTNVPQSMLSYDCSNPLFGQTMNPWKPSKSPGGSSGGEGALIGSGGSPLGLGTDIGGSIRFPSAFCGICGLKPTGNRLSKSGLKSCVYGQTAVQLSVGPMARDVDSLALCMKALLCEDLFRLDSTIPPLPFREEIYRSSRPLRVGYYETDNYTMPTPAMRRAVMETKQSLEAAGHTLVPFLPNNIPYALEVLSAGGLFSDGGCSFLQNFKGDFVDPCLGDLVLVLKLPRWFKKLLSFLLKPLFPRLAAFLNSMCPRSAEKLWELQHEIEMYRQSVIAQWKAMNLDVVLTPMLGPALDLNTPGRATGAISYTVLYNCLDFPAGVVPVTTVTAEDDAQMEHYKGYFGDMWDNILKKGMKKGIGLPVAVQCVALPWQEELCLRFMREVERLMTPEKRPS

[10] = target: Acyl-protein thioesterase 2 (Mus musculus) (UniProt Q9WTL7); test: Inhibition of FP-rhodamine-labelled recombinant mouse LYPLA2 at 10 uM preincubated for 30 mins followed by FP-rhodamine labelling measured after 30 mins by gel-based competitive ABPP assay

inhibition [1]: 36% | inhibition [2]: 6% | inhibition [3]: Active | inhibition [4]: Active | inhibition [5]: 100% | inhibition [6]: Active | inhibition [7]: Active | inhibition [8]: Active | inhibition [9]: Active | inhibition [10]: Active
Compound: O=C(O)c1cccc(-c2ccc(-c3cn(C(=O)N4CCCCC4c4ccccc4)nn3)cc2)c1 (racemic)
